Experimental data reported in ChEMBL document CHEMBL3407422, “2-(2-oxo-morpholin-3-yl)-acetamide derivatives as broad-spectrum antifungal agents” (J Med Chem, 2015).
Converted amounts (≈) assume the structure as drawn. The source made the active and inactive calls. The rule behind the calls is not given here.

Tests used:
[1] = system: Candida albicans; experiment: Antifungal activity against Candida albicans SC5314 infected in BALB/c mouse assessed as reduction in reduction in fungal load in kidney at 10 mg/kg/day, ip for 5 days relative to vehicle-treated control; assay type: functional, organism-based
Method in brief: (§1)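 BALB/c mice given cyclophosphamide 100 mg/kg at 4 days and 24 h before infection and at 3 days after. Infected IV with 2×10^3 SC5314 cells in saline. Dosed IP daily for 5 days from 16 h post-infection, in DMSO/0.5% methylcellulose (5/95). Organs taken on day 7, homogenized and plated on BHI agar (18 h, 37 °C). CFU/g compared with vehicle.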

[2] = Half life in simulated gastric fluid at pH 1.2; assay type: ADME
Method in brief: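 Stability in simulated gastric fluid containing 800000 Units/L pepsin at pH 1.2; half-life reported.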

[3] = system: Sporothrix schenckii; experiment: Fungicidal activity against Sporothrix schenckii B62482; assay type: functional, organism-based
Method in brief: (§2)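 Inoculum of 10^3 CFU in RPMI-MOPS added to prediluted compound, highest concentration 64 µM. Growth read by resazurin fluorescence (ex 550, em 590 nm). IC50 is 50% growth inhibition versus untreated controls. Three independent replicates.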

[4] = Half life in human liver microsomes; assay type: ADME
[5] = system: Candida albicans; experiment: Antifungal activity against Candida albicans SC5314 infected in BALB/c mouse assessed as reduction in reduction in fungal load in spleen at 10 mg/kg/day, ip for 5 days relative to vehicle-treated control; assay type: functional, organism-based; method in brief: as §1
[6] = system: Candida albicans; experiment: Antifungal activity against Candida albicans SC5314 after 24 hrs; assay type: functional
Method in brief: (§3)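 Overnight YPD cultures diluted in PBS (1/200 for C. albicans, 1/400 for C. glabrata). Cells treated with compound, or 2.5% DMSO as solvent control, for 24 h at 37 °C. CFUs then counted; MFC is the concentration giving 99% killing of the inoculum.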

[7] = system: Saccharomyces cerevisiae; experiment: Antifungal activity against Saccharomyces cerevisiae BY4741 at 12.5 to 50 ug/ml after 24 hrs by Omnilog plate reader analysis in presence of monothioglycerol; assay type: functional, organism-based
Method in brief: (§4)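 S. cerevisiae BY4741 from overnight YPD culture, 1/500 final dilution, in Biolog PM22–PM25 chemical sensitivity plates (96 conditions). Compound tested at 12.5 and 50 µg/mL. Plates incubated 24 h at 37 °C in the Omnilog reader.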

[8] = system: Saccharomyces cerevisiae; experiment: Antifungal activity against Saccharomyces cerevisiae BY4741 at 12.5 to 50 ug/ml after 24 hrs by Omnilog plate reader analysis in presence of sodium thiosulfate; assay type: functional, organism-based; method in brief: as §4
[9] = Plasma protein binding in human; assay type: ADME, cell-free; details: read-out: PPB (converted)
[10] = molecular target: hERG (KCNH2) (Homo sapiens, UniProt Q12809); experiment: Inhibition of human ERG channel at 10 uM
hERG (KCNH2), sequence (Q12809 whole entry): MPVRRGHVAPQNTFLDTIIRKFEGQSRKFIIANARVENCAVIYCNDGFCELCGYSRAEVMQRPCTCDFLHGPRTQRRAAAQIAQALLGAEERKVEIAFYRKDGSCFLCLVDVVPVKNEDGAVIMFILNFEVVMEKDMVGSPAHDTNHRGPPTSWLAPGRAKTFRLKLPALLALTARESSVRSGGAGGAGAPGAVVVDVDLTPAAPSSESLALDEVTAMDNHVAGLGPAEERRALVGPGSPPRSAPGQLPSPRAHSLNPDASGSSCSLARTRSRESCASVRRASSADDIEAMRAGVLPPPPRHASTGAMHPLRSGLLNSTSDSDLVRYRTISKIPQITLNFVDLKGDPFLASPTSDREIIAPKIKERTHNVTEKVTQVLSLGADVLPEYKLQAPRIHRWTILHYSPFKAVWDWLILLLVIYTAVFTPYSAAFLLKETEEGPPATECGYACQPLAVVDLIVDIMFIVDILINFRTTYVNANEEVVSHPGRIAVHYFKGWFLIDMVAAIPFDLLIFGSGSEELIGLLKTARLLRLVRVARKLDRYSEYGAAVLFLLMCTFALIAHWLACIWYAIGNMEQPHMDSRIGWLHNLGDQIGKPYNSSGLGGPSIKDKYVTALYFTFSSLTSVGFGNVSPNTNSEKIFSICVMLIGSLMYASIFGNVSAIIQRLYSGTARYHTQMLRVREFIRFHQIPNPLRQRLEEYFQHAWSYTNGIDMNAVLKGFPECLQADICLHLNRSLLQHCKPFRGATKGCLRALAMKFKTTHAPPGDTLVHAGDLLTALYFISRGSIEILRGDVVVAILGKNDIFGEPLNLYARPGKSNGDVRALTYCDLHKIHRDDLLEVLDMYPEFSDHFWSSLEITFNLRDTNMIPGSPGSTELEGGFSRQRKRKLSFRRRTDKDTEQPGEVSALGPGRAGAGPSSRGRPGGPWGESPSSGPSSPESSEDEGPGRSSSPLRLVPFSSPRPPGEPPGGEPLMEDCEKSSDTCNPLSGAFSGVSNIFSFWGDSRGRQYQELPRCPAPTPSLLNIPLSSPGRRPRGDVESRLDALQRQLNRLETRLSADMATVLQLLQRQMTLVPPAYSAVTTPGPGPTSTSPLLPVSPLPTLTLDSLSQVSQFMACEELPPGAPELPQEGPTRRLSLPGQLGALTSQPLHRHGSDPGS

[11] = system: Saccharomyces cerevisiae; experiment: Antifungal activity against Saccharomyces cerevisiae BY4741 at 12.5 to 50 ug/ml after 24 hrs by Omnilog plate reader analysis in presence of sodium cyanide; assay type: functional, organism-based; method in brief: as §4
[12] = Half life in simulated intestinal fluid […]; assay type: ADME
[13] = system: Candida albicans; experiment: Antifungal activity against Candida albicans SC5314 infected in BALB/c mouse assessed as reduction in reduction in fungal load in liver at 10 mg/kg/day, ip for 5 days relative to vehicle-treated control; assay type: functional, organism-based; method in brief: as §1
[14] = Half life in mouse liver microsomes; assay type: ADME
[15] = system: Saccharomyces cerevisiae; experiment: Antifungal activity against Saccharomyces cerevisiae BY4741 at 12.5 to 50 ug/ml after 24 hrs by Omnilog plate reader analysis in presence of potassium chromate; assay type: functional, organism-based; method in brief: as §4
[16] = system: Nakaseomyces glabratus; experiment: Antifungal activity against Candida glabrata BG2 after 24 hrs; assay type: functional; method in brief: as §3
[17] = Apparent permeability from apical to basolateral side in human Caco2 cells; assay type: ADME, cell-based; details: Caco-2
[18] = system: Saccharomyces cerevisiae; experiment: Antifungal activity against Saccharomyces cerevisiae BY4741 at 12.5 to 50 ug/ml after 24 hrs by Omnilog plate reader analysis in presence of chlortetracycline hydrochloride; assay type: functional, organism-based; method in brief: as §4
[19] = system: Microsporum canis; experiment: Fungicidal activity against Microsporum canis B68128; assay type: functional; method in brief: as §2
[20] = system: Candida albicans; experiment: Fungicidal activity against CA2 high-persister Candida albicans clinical isolate; assay type: functional
[21] = system: Aspergillus flavus; experiment: Antifungal activity against Aspergillus flavus CBS111.45 after 24 hrs by two-fold dilution method; assay type: functional; details: CBS111.45, 24 h
Method in brief: (§5)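 Spores at 2×10^4 spores/mL in potato dextrose broth, incubated with a 2-fold compound dilution series for 24 h at 25 °C. Growth read by microspectrophotometry of the liquid cultures. MIC taken as the lowest concentration inhibiting fungal growth.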

[22] = system: Aspergillus fumigatus; experiment: Antifungal activity against Aspergillus fumigatus CBS 117202 after 24 hrs by two-fold dilution method; assay type: functional; details: CBS 117202, 24 h; method in brief: as §5
[23] = Half life in human plasma; assay type: ADME, cell-free
[24] = system: Trichophyton rubrum; experiment: Fungicidal activity against Trichophyton rubrum B68183; assay type: functional, organism-based; method in brief: as §2
[25] = system: Saccharomyces cerevisiae; experiment: Antifungal activity against Saccharomyces cerevisiae BY4741 at 12.5 to 50 ug/ml after 24 hrs by Omnilog plate reader analysis; assay type: functional, organism-based; method in brief: as §4
[26] = Kinetic solubility of the compound at pH 7.4; assay type: physicochemical; details: buffer, read-out: Kinetic_solubility
[27] = system: Trichophyton mentagrophytes; experiment: Fungicidal activity against Trichophyton mentagrophytes B70554; assay type: functional, organism-based; method in brief: as §2
[28] = Apparent permeability from basolateral to apical side in human Caco2 cells; assay type: ADME, cell-based; details: Caco-2
[29] = Cytotoxicity against human MRC5 SV2 cells after 72 hrs by fluorescence assay; assay type: cell-based
Method in brief: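 MRC-5 SV2 cells (10^4/well) grown in MEM with L-glutamine, NaHCO3 and 5% FCS. Incubated with compound 72 h at 37 °C, 5% CO2, then resazurin added for 24 h. Fluorescence read at ex 530, em 590 nm.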

[30] = molecular target: CYP2C9 (Homo sapiens, UniProt P11712); experiment: Inhibition of CYP2C9 (unknown origin) at 10 uM; assay type: ADME
CYP2C9, sequence (P11712 whole entry): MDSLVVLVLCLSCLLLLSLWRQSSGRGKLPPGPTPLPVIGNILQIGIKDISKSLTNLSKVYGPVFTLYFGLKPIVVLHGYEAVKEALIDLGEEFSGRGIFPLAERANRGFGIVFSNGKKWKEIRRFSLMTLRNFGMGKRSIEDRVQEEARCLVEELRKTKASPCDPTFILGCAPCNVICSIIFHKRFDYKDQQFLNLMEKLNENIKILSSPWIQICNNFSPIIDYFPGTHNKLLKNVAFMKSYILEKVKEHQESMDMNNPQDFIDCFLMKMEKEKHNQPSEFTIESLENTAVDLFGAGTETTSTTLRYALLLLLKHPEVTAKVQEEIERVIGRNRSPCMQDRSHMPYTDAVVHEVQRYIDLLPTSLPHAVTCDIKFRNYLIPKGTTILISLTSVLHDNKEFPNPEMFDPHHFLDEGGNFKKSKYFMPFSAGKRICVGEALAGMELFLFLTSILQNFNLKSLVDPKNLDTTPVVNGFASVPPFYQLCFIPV

[31] = Drug metabolism in mouse liver microsomes at 10 uM after 90 mins by LC-MS/MS analysis; assay type: ADME; details: 1.5 h
[32] = molecular target: CYP2C19 (Homo sapiens, UniProt P33261); experiment: Inhibition of CYP2C19 (unknown origin) at 10 uM; assay type: ADME
CYP2C19, sequence (P33261 whole entry): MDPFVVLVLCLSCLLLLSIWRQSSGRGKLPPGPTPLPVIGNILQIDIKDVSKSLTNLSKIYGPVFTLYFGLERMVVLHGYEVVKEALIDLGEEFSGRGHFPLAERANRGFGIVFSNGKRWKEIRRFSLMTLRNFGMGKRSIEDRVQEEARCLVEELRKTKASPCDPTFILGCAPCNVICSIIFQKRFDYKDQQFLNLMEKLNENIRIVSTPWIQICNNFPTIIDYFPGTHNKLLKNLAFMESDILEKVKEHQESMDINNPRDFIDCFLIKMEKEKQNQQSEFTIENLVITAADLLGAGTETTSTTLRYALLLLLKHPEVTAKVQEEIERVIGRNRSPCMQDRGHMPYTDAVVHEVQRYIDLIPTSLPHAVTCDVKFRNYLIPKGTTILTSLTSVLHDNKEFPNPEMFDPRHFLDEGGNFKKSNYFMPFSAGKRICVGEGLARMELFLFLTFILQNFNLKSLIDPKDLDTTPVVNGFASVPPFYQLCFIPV

[33] = molecular target: T1, CYP1A2 (Homo sapiens, UniProt P05177); experiment: Inhibition of CYP1A2 (unknown origin) at 10 uM; assay type: ADME
T1 sequence (P05177 whole entry): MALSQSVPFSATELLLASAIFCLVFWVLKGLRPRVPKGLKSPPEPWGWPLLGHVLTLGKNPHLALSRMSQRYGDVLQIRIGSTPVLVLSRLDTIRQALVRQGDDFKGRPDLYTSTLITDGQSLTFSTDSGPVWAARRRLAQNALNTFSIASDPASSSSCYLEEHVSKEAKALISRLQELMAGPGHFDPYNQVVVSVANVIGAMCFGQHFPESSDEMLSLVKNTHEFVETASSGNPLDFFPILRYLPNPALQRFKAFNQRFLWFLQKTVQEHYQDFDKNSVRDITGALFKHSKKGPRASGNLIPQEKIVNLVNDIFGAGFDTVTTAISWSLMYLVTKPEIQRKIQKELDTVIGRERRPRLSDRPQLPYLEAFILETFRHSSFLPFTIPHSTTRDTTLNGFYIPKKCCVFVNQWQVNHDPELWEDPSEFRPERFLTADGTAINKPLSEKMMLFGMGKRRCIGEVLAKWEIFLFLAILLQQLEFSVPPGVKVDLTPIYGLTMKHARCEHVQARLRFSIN

[34] = molecular target: CYP3A4 (Homo sapiens, UniProt P08684); experiment: Inhibition of CYP3A4 (unknown origin) at 10 uM; assay type: ADME
CYP3A4, sequence (P08684 whole entry): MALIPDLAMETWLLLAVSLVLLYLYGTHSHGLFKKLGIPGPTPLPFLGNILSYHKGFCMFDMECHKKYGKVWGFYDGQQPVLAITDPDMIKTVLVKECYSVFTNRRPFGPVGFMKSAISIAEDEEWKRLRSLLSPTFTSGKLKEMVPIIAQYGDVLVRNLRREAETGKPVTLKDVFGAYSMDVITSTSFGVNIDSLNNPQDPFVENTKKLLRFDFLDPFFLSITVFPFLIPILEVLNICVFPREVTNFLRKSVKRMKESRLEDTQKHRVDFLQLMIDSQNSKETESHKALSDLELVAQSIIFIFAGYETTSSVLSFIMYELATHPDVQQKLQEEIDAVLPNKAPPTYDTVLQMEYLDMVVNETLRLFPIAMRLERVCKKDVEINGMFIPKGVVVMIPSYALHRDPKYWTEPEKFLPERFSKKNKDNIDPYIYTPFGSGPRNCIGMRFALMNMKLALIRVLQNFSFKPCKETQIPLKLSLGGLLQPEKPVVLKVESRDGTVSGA

[35] = molecular target: CYP2D6 (Homo sapiens, UniProt P10635); experiment: Inhibition of CYP2D6 (unknown origin) at 10 uM; assay type: ADME
CYP2D6, sequence (P10635 whole entry): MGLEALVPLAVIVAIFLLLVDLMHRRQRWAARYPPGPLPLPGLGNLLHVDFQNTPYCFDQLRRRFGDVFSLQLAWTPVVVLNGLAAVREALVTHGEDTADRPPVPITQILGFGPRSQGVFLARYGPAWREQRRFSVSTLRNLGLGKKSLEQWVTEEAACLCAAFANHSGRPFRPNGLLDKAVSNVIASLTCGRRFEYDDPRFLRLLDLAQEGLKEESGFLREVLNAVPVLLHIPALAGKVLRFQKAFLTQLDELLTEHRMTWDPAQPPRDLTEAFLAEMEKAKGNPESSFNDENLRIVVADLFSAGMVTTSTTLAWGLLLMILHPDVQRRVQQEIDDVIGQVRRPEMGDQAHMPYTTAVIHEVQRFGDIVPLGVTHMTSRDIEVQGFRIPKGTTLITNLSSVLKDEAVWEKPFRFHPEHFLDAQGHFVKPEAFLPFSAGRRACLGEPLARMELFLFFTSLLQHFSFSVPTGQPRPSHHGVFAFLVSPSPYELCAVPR

CCN1CC(C)(C)OC(=O)C1CC(=O)NCc1cccc(-c2ccccc2)c1 (stereo not given)
Activity [1]: Active | half-life [2]: > 240 min | IC50 [3]: 2.7 µg/mL (≈ 7.1 µM) | half-life [4]: 6 min | Activity [5]: Active | MFC99 [6]: 12.5 µg/mL (≈ 32.9 µM) | Activity [7]: inactive | Activity [8]: inactive | fraction unbound [9]: 0.003 | inhibition at 10 µM [10]: 25.5% | Activity [11]: inactive | half-life [12]: 223 min | Activity [13]: Active | half-life [14]: 1 min | Activity [15]: inactive | MFC99 [16]: 12.5 µg/mL (≈ 32.9 µM) | Papp A→B [17]: 22 ×10⁻⁶ cm/s | Activity [18]: inactive | IC50 [19]: 2.4 µg/mL (≈ 6.31 µM) | MFC [20]: 12.5 µg/mL (≈ 32.9 µM) | MIC [21]: 25 µg/mL (≈ 65.7 µM) | MIC [22]: ≤ 3.1 µg/mL | half-life [23]: > 240 min | IC50 [24]: 0.7 µg/mL (≈ 1.84 µM) | Activity [25]: Active | solubility kinetic [26]: 50 µM (≈ 19 µg/mL) | IC50 [27]: 3 µg/mL (≈ 7.88 µM) | Papp B→A [28]: 13 ×10⁻⁶ cm/s | CC50 at 72 h [29]: > 20 µg/mL

CCN1CC(C)(C)OC(=O)C1CC(=O)Nc1ccc(C(C)C)cc1 (stereo not given)
Activity [1]: Active | half-life [2]: > 240 min | inhibition at 10 µM [30]: < 40% | IC50 [3]: 11.8 µg/mL (≈ 35.5 µM) | Drug metabolism [31]: metabolite_detected | inhibition at 10 µM [32]: < 40% | half-life [4]: 29 min | MFC99 [6]: 12.5 µg/mL (≈ 37.6 µM) | fraction unbound [9]: 0.061 | inhibition at 10 µM [10]: 11% | half-life [12]: > 240 min | half-life [14]: 6 min | MFC99 [16]: 25 µg/mL (≈ 75.2 µM) | inhibition at 10 µM [33]: < 40% | inhibition at 10 µM [34]: < 40% | Papp A→B [17]: 65 ×10⁻⁶ cm/s | IC50 [19]: 6.6 µg/mL (≈ 19.9 µM) | MIC [21]: 12.5 µg/mL (≈ 37.6 µM) | MIC [22]: 1.6 µg/mL (≈ 4.81 µM) | half-life [23]: > 240 min | IC50 [24]: 6.3 µg/mL (≈ 19 µM) | solubility kinetic [26]: 50 µM (≈ 16.6 µg/mL) | IC50 [27]: 10.6 µg/mL (≈ 31.9 µM) | inhibition at 10 µM [35]: < 40% | Papp B→A [28]: 35 ×10⁻⁶ cm/s | CC50 at 72 h [29]: > 20 µg/mL
